Measurements: the M2OR odorant receptor database

What follows are compounds tested against T1, OR10J5 (Homo sapiens) (UniProt Q8NHC4). Conditions: stereoisomer not certain.
T1 sequence (whole entry): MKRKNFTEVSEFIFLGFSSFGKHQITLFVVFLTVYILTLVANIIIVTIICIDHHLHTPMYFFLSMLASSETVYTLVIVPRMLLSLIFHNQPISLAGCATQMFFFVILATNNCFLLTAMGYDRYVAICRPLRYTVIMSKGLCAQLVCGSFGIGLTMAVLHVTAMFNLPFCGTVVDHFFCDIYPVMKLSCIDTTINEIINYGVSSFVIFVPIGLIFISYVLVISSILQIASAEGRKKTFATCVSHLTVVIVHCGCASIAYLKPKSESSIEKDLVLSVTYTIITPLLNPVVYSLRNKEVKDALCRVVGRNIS
Method in brief: (§1)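 Whether a receptor–molecule pair is responsive (active) rests on the original authors' judgment that its measured signal was statistically different from baseline. Pairs without that judgment are non-responsive (inactive). Sources used varied assay methods, commonly transient luciferase assays in mammalian cell lines.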

Odorant receptor agonist call, inactive:
CCCCCOC(=O)CCCCC
CCCCCCC=CCCC=O
CCCCCCCCS
CC1CCCCCCCCCCCCC(=O)C1 (stereo unspecified)
CCCC(C)=O
CCC1OC(=O)C(O)=C1C (stereo unspecified)
CCCCCC(=O)C(C)C(C)=O (stereo unspecified)
CC1=C(O)C(=O)C(C)O1 (stereo unspecified)
CC1=NC(C)C(C)S1 (stereo unspecified)
CCC1OC(C)=C(O)C1=O (stereo unspecified)
CCCCCCCCO
CCCCCCCC(=O)[O-].[H+]
CCCC(S)CCOC(C)=O (stereo unspecified)
CCCCCC(S)C(C)CO (stereo unspecified)
CCCCCCC(=O)[O-].[H+]
O=C1Cc2ccccc2O1
O=C1CCOc2ccccc21
CC(CO)CS (stereo unspecified)
CC(=O)c1c(C)c([N+](=O)[O-])c(C(C)(C)C)c([N+](=O)[O-])c1C
CCCCCCOC(C)=O
CCCCCCCCC(=O)O
c1ccccc1
Cc1cnc(C)c(C)n1
CCCCCC(=O)CC
CCC(S)C(C)CO (stereo unspecified)
CCCCOC=O
CCCCCCCO
CC1=C(O)C(=O)OC1C (stereo unspecified)

Odorant receptor agonist call, active:
CCCCC(S)C(C)CO (stereo unspecified)

These compounds were tested against T2, OR10K1 (Homo sapiens) (UniProt Q8NGX5). Conditions: stereoisomer not certain.
T2 sequence (whole entry): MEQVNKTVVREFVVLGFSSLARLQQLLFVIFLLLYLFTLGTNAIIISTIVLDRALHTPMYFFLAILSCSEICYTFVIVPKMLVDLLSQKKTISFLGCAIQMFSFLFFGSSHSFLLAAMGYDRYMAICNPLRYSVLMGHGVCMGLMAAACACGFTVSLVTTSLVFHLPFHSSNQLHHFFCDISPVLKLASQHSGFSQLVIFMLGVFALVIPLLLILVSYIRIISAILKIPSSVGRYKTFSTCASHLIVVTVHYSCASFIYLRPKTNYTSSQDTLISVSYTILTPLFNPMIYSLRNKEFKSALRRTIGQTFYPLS
Method in brief: as §1

Odorant receptor agonist call, inactive:
CCCCCCC=CCCC=O
CC1CCCCCCCCCCCCC(=O)C1 (stereo unspecified)
CCC1OC(=O)C(O)=C1C (stereo unspecified)
CCCCCC(=O)C(C)C(C)=O (stereo unspecified)
CC1=C(O)C(=O)C(C)O1 (stereo unspecified)
CC1=NC(C)C(C)S1 (stereo unspecified)
CCC1OC(C)=C(O)C1=O (stereo unspecified)
CCCC(S)CCOC(C)=O (stereo unspecified)
CCCCCC(S)C(C)CO (stereo unspecified)
CCCCC(S)C(C)CO (stereo unspecified)
CC(CO)CS (stereo unspecified)
CC(=O)c1c(C)c([N+](=O)[O-])c(C(C)(C)C)c([N+](=O)[O-])c1C
Cc1cnc(C)c(C)n1
CCC(S)C(C)CO (stereo unspecified)
CC1=C(O)C(=O)OC1C (stereo unspecified)

The compounds below were run against T3, OR10K2 (Homo sapiens) (UniProt Q6IF99). Conditions: stereoisomer not certain.
T3 sequence (whole entry): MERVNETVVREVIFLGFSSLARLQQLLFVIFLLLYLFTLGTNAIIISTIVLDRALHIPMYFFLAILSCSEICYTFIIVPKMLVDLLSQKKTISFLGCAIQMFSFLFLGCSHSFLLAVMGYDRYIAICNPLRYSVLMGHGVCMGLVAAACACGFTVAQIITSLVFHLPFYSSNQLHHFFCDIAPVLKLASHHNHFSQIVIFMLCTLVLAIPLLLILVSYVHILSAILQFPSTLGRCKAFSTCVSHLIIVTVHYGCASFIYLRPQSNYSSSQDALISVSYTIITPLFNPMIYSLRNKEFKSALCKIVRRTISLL
Method in brief: as §1

Odorant receptor agonist call, inactive:
CC1CCCCCCCCCCCCC(=O)C1 (stereo unspecified)
CCCCCC(=O)C(C)C(C)=O (stereo unspecified)
CCCCCC(S)C(C)CO (stereo unspecified)
CCCCC(S)C(C)CO (stereo unspecified)
CC(CO)CS (stereo unspecified)
CC(=O)c1c(C)c([N+](=O)[O-])c(C(C)(C)C)c([N+](=O)[O-])c1C
CCC(S)C(C)CO (stereo unspecified)
